In brackets after ≈: the same amount, converted by molar mass.
How the values were obtained:
Type in all cases: functional
Streptococcus pneumoniae [1] = assay: Antibacterial activity against Streptococcus pneumoniae 08-4 after 18 to 24 hrs by twofold serial dilution method
Procedure, shortened: (§1)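 MIC determined by the standard twofold serial dilution method on agar media, screening against Gram-positive and Gram-negative strains. Levofloxacin and gemifloxacin were run alongside as reference drugs.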

[2] = test system: Staphylococcus epidermidis; assay: Antibacterial activity against methicillin-resistant Staphylococcus epidermidis 09-4 after 18 to 24 hrs by twofold serial dilution method
Procedure, shortened: (§2)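 Standard twofold serial agar dilution method on agar media for MIC determination. Screened against representative Gram-positive and Gram-negative strains. Levofloxacin and GMFX served as control drugs.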

Klebsiella pneumoniae [3] = assay: Antibacterial activity against Klebsiella pneumoniae 09-21 after 18 to 24 hrs by twofold serial dilution method; procedure, shortened: as §1
[4] = test system: Staphylococcus epidermidis; assay: Antibacterial activity against methicillin-sensitive Staphylococcus epidermidis 09-3 after 18 to 24 hrs by twofold serial dilution method; procedure, shortened: as §2
Escherichia coli [5] = assay: Antibacterial activity against Escherichia coli 08-22 after 18 to 24 hrs by twofold serial dilution method; procedure, shortened: as §1
Escherichia coli [6] = assay: Antibacterial activity against Escherichia coli ATCC 25922 after 18 to 24 hrs by twofold serial dilution method; procedure, shortened: as §1
Enterococcus faecalis [7] = assay: Antibacterial activity against Enterococcus faecalis 08-10 after 18 to 24 hrs by twofold serial dilution method; procedure, shortened: as §1
Enterococcus faecium [8] = assay: Antibacterial activity against Enterococcus faecium 08-2 after 18 to 24 hrs by twofold serial dilution method; procedure, shortened: as §1
Staphylococcus aureus [9] = assay: Antibacterial activity against Staphylococcus aureus ATCC […] after 18 to 24 hrs by twofold serial dilution method; procedure, shortened: as §1
Pseudomonas aeruginosa [10] = assay: Antibacterial activity against Pseudomonas aeruginosa 09-33 after 18 to 24 hrs by twofold serial dilution method; procedure, shortened: as §1
Pseudomonas aeruginosa [11] = assay: Antibacterial activity against Pseudomonas aeruginosa 09-35 after 18 to 24 hrs by twofold serial dilution method; procedure, shortened: as §1
Pseudomonas aeruginosa [12] = assay: Antibacterial activity against Pseudomonas aeruginosa 09-32 after 18 to 24 hrs by twofold serial dilution method; procedure, shortened: as §1
Klebsiella pneumoniae [13] = assay: Antibacterial activity against Klebsiella pneumoniae 09-23 after 18 to 24 hrs by twofold serial dilution method; procedure, shortened: as §1
Pseudomonas aeruginosa [14] = assay: Antibacterial activity against Pseudomonas aeruginosa ATCC 27853 after 18 to 24 hrs by twofold serial dilution method; procedure, shortened: as §1
[15] = test system: Staphylococcus epidermidis; assay: Antibacterial activity against methicillin-resistant Staphylococcus epidermidis 09-2 after 18 to 24 hrs by twofold serial dilution method; procedure, shortened: as §2
Staphylococcus aureus [16] = assay: Antibacterial activity against methicillin-resistant Staphylococcus aureus 08-1 after 18 to 24 hrs by twofold serial dilution method; procedure, shortened: as §2
Enterococcus faecium [17] = assay: Antibacterial activity against Enterococcus faecium 08-7 after 18 to 24 hrs by twofold serial dilution method; procedure, shortened: as §1
Streptococcus pneumoniae [18] = assay: Antibacterial activity against Streptococcus pneumoniae 08-2 after 18 to 24 hrs by twofold serial dilution method; procedure, shortened: as §1
[19] = test system: Staphylococcus epidermidis; assay: Antibacterial activity against methicillin-resistant Staphylococcus epidermidis 09-3 after 18 to 24 hrs by twofold serial dilution method; procedure, shortened: as §2
Enterococcus faecalis [20] = assay: Antibacterial activity against Enterococcus faecalis 08-12 after 18 to 24 hrs by twofold serial dilution method; procedure, shortened: as §1
Escherichia coli [21] = assay: Antibacterial activity against Escherichia coli 08-21 after 18 to 24 hrs by twofold serial dilution method; procedure, shortened: as §1
[22] = test system: Staphylococcus epidermidis; assay: Antibacterial activity against methicillin-sensitive Staphylococcus epidermidis 09-6 after 18 to 24 hrs by twofold serial dilution method; procedure, shortened: as §2
Klebsiella pneumoniae [23] = assay: Antibacterial activity against Klebsiella pneumoniae 09-22 after 18 to 24 hrs by twofold serial dilution method; procedure, shortened: as §1
Pseudomonas aeruginosa [24] = assay: Antibacterial activity against Pseudomonas aeruginosa 09-34 after 18 to 24 hrs by twofold serial dilution method; procedure, shortened: as §1
Staphylococcus aureus [25] = assay: Antibacterial activity against methicillin-sensitive Staphylococcus aureus 08-2 after 18 to 24 hrs by twofold serial dilution method; procedure, shortened: as §2

Row | SMILES | MIC (Streptococcus pneumoniae [1]) [µg/mL] | MIC [2] [µg/mL] | MIC (Klebsiella pneumoniae [3]) [µg/mL] | MIC [4] [µg/mL] | MIC (Escherichia coli [5]) [µg/mL] | MIC (Escherichia coli [6]) [µg/mL] | MIC (Enterococcus faecalis [7]) [µg/mL] | MIC (Enterococcus faecium [8]) [µg/mL] | MIC (Staphylococcus aureus [9]) [µg/mL] | MIC (Pseudomonas aeruginosa [10]) [µg/mL] | MIC (Pseudomonas aeruginosa [11]) [µg/mL] | MIC (Pseudomonas aeruginosa [12]) [µg/mL] | MIC (Klebsiella pneumoniae [13]) [µg/mL] | MIC (Pseudomonas aeruginosa [14]) [µg/mL] | MIC [15] [µg/mL] | MIC (Staphylococcus aureus [16]) [µg/mL] | MIC (Enterococcus faecium [17]) [µg/mL] | MIC (Streptococcus pneumoniae [18]) [µg/mL] | MIC [19] [µg/mL] | MIC (Enterococcus faecalis [20]) [µg/mL] | further results
1 | CO/N=C1\CN(c2nc3c(cc2F)c(=O)c(C(=O)O)cn3C2CC2)CC1/C(N)=N\O (stereo not given) | 2 (≈ 4.78 µM) | 2 (≈ 4.78 µM) | > 128 | 128 (≈ 306 µM) | > 128 | 128 (≈ 306 µM) | > 128 | > 128 | 1 (≈ 2.39 µM) | 8 (≈ 19.1 µM) | > 128 | 8 (≈ 19.1 µM) | > 128 | 4 (≈ 9.56 µM) | 1 (≈ 2.39 µM) | 128 (≈ 306 µM) | > 128 | 2 (≈ 4.78 µM) | 1 (≈ 2.39 µM) | 4 (≈ 9.56 µM) | MIC (Escherichia coli [21]): > 128 µg/mL; MIC [22]: 128 µg/mL (≈ 306 µM); MIC (Klebsiella pneumoniae [23]): 32 µg/mL (≈ 76.5 µM); MIC (Pseudomonas aeruginosa [24]): 8 µg/mL (≈ 19.1 µM); MIC (Staphylococcus aureus [25]): 1 µg/mL (≈ 2.39 µM)
2 | CCO/N=C(/N)C1CN(c2nc3c(cc2F)c(=O)c(C(=O)O)cn3C2CC2)C/C1=N\OC (stereo not given) | > 128 | 0.125 (≈ 0.28 µM) | > 128 | 0.25 (≈ 0.56 µM) | > 128 | > 128 | > 128 | > 128 | 2 (≈ 4.48 µM) | > 128 | > 128 | > 128 | > 128 | > 128 | 2 (≈ 4.48 µM) | 2 (≈ 4.48 µM) | > 128 | > 128 | 0.25 (≈ 0.56 µM) | > 128 | MIC (Escherichia coli [21]): > 128 µg/mL; MIC [22]: 0.25 µg/mL (≈ 0.56 µM); MIC (Klebsiella pneumoniae [23]): 16 µg/mL (≈ 35.8 µM); MIC (Pseudomonas aeruginosa [24]): > 128 µg/mL; MIC (Staphylococcus aureus [25]): 2 µg/mL (≈ 4.48 µM)
3 | CO/N=C1\CN(c2nc3c(cc2F)c(=O)c(C(=O)O)cn3C2CC2)CC1/C(N)=N\OC (stereo not given) | 1 (≈ 2.31 µM) | 0.25 (≈ 0.578 µM) | > 128 | 0.25 (≈ 0.578 µM) | > 128 | 128 (≈ 296 µM) | > 128 | > 128 | 0.25 (≈ 0.578 µM) | > 128 | 64 (≈ 148 µM) | 128 (≈ 296 µM) | > 128 | 64 (≈ 148 µM) | 1 (≈ 2.31 µM) | 0.25 (≈ 0.578 µM) | > 128 | > 128 | 0.25 (≈ 0.578 µM) | > 128 | MIC (Escherichia coli [21]): > 128 µg/mL; MIC [22]: 0.25 µg/mL (≈ 0.578 µM); MIC (Klebsiella pneumoniae [23]): 1 µg/mL (≈ 2.31 µM); MIC (Pseudomonas aeruginosa [24]): > 128 µg/mL; MIC (Staphylococcus aureus [25]): 1 µg/mL (≈ 2.31 µM)
4 | CCO/N=C1\CN(c2c(F)cc3c(=O)c(C(=O)O)cn4c3c2OC[C@@H]4C)CC1/C(N)=N\OC (stereo not given in full) | 0.25 (≈ 0.542 µM) | 0.25 (≈ 0.542 µM) | > 128 | 0.25 (≈ 0.542 µM) | > 128 | 128 (≈ 277 µM) | 0.5 (≈ 1.08 µM) | > 128 | 0.25 (≈ 0.542 µM) | > 128 | > 128 | > 128 | > 128 | > 128 | 0.25 (≈ 0.542 µM) | 0.25 (≈ 0.542 µM) | > 128 | > 128 | 0.125 (≈ 0.271 µM) | > 128 | MIC (Escherichia coli [21]): > 128 µg/mL; MIC [22]: 0.5 µg/mL (≈ 1.08 µM); MIC (Klebsiella pneumoniae [23]): 1 µg/mL (≈ 2.17 µM); MIC (Pseudomonas aeruginosa [24]): > 128 µg/mL; MIC (Staphylococcus aureus [25]): 0.25 µg/mL (≈ 0.542 µM)
5 | CO/N=C1\CN(c2c(F)cc3c(=O)c(C(=O)O)cn(CCF)c3c2F)CC1/C(N)=N\OC (stereo not given) | 2 (≈ 4.39 µM) | 0.125 (≈ 0.274 µM) | > 128 | 0.25 (≈ 0.549 µM) | > 128 | 128 (≈ 281 µM) | 64 (≈ 141 µM) | > 128 | 0.125 (≈ 0.274 µM) | > 128 | 64 (≈ 141 µM) | 64 (≈ 141 µM) | > 128 | 32 (≈ 70.3 µM) | 2 (≈ 4.39 µM) | 0.125 (≈ 0.274 µM) | > 128 | 4 (≈ 8.78 µM) | 0.125 (≈ 0.274 µM) | > 128 | MIC (Escherichia coli [21]): > 128 µg/mL; MIC [22]: 0.25 µg/mL (≈ 0.549 µM); MIC (Klebsiella pneumoniae [23]): 4 µg/mL (≈ 8.78 µM); MIC (Pseudomonas aeruginosa [24]): > 128 µg/mL; MIC (Staphylococcus aureus [25]): 0.25 µg/mL (≈ 0.549 µM)

Source: ChEMBL document CHEMBL1287651, “Synthesis and in vitro antibacterial activity of fluoroquinolone derivatives containing 3-(N'-alkoxycarbamimidoyl)-4-(alkoxyimino) pyrrolidines” (2010)
